pIC50, pKd: −log10 of the molar value. Converted amounts (≈) assume the structure as drawn. The source made the active and inactive calls. The calls are words filed in the database; no cut-off is given here.
What was measured:
Salmonella typhimurium = test: Genotoxicity in Salmonella typhimurium TA98 by Ames test; type: toxicity, organism-based; conditions: salmonella enterica subsp. enterica serovar typhimurium
[1] = target: Vascular endothelial growth factor receptor 2 (Homo sapiens, UniProt P35968); test: Inhibition of human KDR using cisbio TK biotin-peptide as substrate preincubated for 30 mins followed by substrate addition measured after 30 mins by HTRF assay
[2] = target: Proto-oncogene tyrosine-protein kinase receptor Ret (Rattus norvegicus, UniProt G3V9H8); test: Binding affinity to RET in Sprague-Dawley rat colon tissue cell lysate using sepharose beads incubated for 45 mins by LC-MS/MS based chemoproteomics assay
Procedure, shortened: (§1)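 Colon tissue was isolated from rats and analysed by kinobead chemoproteomics. Compound competed with the beads for kinase binding. Apparent affinity is reported as pKdapp and converted to Kd.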

[3] = target: T1, Epithelial discoidin domain-containing receptor 1 (Rattus norvegicus, UniProt Q63474); test: Binding affinity to DDR1 in Sprague-Dawley rat colon tissue cell lysate using sepharose beads incubated for 45 mins by LC-MS/MS based chemoproteomics assay; procedure, shortened: as §1
T1 sequence (Q63474 whole entry): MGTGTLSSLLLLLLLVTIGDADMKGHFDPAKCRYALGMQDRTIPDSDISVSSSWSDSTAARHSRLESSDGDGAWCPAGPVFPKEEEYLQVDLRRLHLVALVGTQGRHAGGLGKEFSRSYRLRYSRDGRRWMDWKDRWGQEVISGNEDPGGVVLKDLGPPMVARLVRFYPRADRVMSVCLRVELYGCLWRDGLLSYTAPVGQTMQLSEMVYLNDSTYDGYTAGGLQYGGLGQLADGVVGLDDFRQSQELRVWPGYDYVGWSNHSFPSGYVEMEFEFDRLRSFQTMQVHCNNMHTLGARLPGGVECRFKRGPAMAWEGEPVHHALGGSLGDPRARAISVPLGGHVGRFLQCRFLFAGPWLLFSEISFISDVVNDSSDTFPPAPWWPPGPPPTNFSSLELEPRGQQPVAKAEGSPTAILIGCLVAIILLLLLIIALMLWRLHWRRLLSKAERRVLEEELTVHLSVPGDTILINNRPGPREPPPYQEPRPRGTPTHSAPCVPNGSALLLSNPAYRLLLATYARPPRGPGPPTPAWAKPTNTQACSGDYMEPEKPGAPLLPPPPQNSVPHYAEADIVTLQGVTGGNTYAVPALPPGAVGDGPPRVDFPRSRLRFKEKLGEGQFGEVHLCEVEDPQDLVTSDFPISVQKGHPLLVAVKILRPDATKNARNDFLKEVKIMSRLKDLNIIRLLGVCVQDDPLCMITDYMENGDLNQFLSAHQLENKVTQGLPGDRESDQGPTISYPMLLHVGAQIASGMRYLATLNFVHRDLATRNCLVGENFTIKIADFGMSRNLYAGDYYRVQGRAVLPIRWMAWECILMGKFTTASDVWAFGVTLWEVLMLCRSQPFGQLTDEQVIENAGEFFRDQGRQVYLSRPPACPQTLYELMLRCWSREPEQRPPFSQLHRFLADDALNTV

[4] = Binding affinity to DDR2 in Sprague-Dawley rat colon tissue cell lysate using sepharose beads incubated for 45 mins by LC-MS/MS based chemoproteomics assay; procedure, shortened: as §1
[5] = Solubility of the compound by CLND method; type: physicochemical
Procedure, shortened: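 Kinetic solubility was measured by chemiluminescent nitrogen detection.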

[6] = Solubility of the compound in FaSSIF after 4 hrs; type: physicochemical
Procedure, shortened: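 Solubility was measured in fasted state simulated intestinal fluid after 4 h.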

[7] = AUC in Sprague-Dawley rat at 0.06 mg/kg, iv administered via bolus; type: ADME, organism-based; conditions: in vivo
Procedure, shortened: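 Male Sprague–Dawley rats received a single IV bolus. Compound was formulated as a clear solution at 0.04 mg/mL in DMSO/6% HP-beta-CD (5:95), pH 7. AUC was derived from the plasma concentration–time curve.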

[8] = Cmax in colon contents of Sprague-Dawley rat at 10 mg/kg, po bid administered 7 doses over 3.5 days; type: ADME, organism-based, Colon content; parameters: dose 10 mg/kg, route oral
Procedure, shortened: (§2)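 Satellite rats from the colonic hypersensitivity dosing regimen received 10 mg/kg orally twice daily, seven doses over 3.5 days. Concentrations were measured in colon contents, duodenum, jejunum, ileum, colon tissue homogenate and plasma. Cmax (ng/mL) and Tmax (h) were taken from the full time–concentration profiles.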

[9] = Cmax in duodenum of Sprague-Dawley rat at 10 mg/kg, po bid administered 7 doses over 3.5 days; type: ADME, organism-based; parameters: dose 10 mg/kg, route oral; procedure, shortened: as §2
[10] = Cmax in jejunum of Sprague-Dawley rat at 10 mg/kg, po bid administered 7 doses over 3.5 days; type: ADME, organism-based; parameters: dose 10 mg/kg, route oral; procedure, shortened: as §2
[11] = Cmax in ileum of Sprague-Dawley rat at 10 mg/kg, po bid administered 7 doses over 3.5 days; type: ADME, organism-based; parameters: dose 10 mg/kg, route oral; procedure, shortened: as §2
[12] = Cmax in colon of Sprague-Dawley rat at 10 mg/kg, po bid administered 7 doses over 3.5 days; type: ADME, organism-based; parameters: dose 10 mg/kg, route oral; procedure, shortened: as §2
[13] = Cmax in plasma of Sprague-Dawley rat at 10 mg/kg, po bid administered 7 doses over 3.5 days; type: ADME, organism-based; parameters: dose 10 mg/kg, route oral; procedure, shortened: as §2
[14] = Tmax in colon contents of Sprague-Dawley rat at 10 mg/kg, po bid administered 7 doses over 3.5 days; type: ADME, organism-based, Colon content; procedure, shortened: as §2
[15] = Tmax in duodenum of Sprague-Dawley rat at 10 mg/kg, po bid administered 7 doses over 3.5 days; type: ADME, organism-based; procedure, shortened: as §2
[16] = Tmax in jejunum of Sprague-Dawley rat at 10 mg/kg, po bid administered 7 doses over 3.5 days; type: ADME, organism-based; procedure, shortened: as §2
[17] = Tmax in ileum of Sprague-Dawley rat at 10 mg/kg, po bid administered 7 doses over 3.5 days; type: ADME, organism-based; procedure, shortened: as §2
[18] = Tmax in colon of Sprague-Dawley rat at 10 mg/kg, po bid administered 7 doses over 3.5 days; type: ADME, organism-based; procedure, shortened: as §2
[19] = Tmax in plasma of Sprague-Dawley rat at 10 mg/kg, po bid administered 7 doses over 3.5 days; type: ADME, organism-based; procedure, shortened: as §2
Rattus norvegicus = test: Reduction in acetic acid-induced acute visceral afferent neuron sensitization in Sprague-Dawley rat acute colonic hypersensitivity model assessed as decrease in visceromotor response to colorectal distension by measuring number of abdominal contractions at 10 mg/kg, po bid administered for 3.5 days followed by acetic acid induction for 60 mins administered 5 mins post last compound dose and measured for 10 mins; type: functional, organism-based
Procedure, shortened: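 Acetic acid enema at low concentration gave a transient, noninflammatory sensitization of colonic afferents. Colorectal distension then evoked a visceromotor response, scored visually as abdominal contractions. Rats (n = 7 per group) were dosed orally at 10 mg/kg twice daily for 3.5 days and compared with acetic acid/vehicle controls. Analysis used repeated-measure two-way ANOVA with Bonferroni post-test.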

Chain of Vascular endothelial growth factor receptor 2 (P35968 whole entry): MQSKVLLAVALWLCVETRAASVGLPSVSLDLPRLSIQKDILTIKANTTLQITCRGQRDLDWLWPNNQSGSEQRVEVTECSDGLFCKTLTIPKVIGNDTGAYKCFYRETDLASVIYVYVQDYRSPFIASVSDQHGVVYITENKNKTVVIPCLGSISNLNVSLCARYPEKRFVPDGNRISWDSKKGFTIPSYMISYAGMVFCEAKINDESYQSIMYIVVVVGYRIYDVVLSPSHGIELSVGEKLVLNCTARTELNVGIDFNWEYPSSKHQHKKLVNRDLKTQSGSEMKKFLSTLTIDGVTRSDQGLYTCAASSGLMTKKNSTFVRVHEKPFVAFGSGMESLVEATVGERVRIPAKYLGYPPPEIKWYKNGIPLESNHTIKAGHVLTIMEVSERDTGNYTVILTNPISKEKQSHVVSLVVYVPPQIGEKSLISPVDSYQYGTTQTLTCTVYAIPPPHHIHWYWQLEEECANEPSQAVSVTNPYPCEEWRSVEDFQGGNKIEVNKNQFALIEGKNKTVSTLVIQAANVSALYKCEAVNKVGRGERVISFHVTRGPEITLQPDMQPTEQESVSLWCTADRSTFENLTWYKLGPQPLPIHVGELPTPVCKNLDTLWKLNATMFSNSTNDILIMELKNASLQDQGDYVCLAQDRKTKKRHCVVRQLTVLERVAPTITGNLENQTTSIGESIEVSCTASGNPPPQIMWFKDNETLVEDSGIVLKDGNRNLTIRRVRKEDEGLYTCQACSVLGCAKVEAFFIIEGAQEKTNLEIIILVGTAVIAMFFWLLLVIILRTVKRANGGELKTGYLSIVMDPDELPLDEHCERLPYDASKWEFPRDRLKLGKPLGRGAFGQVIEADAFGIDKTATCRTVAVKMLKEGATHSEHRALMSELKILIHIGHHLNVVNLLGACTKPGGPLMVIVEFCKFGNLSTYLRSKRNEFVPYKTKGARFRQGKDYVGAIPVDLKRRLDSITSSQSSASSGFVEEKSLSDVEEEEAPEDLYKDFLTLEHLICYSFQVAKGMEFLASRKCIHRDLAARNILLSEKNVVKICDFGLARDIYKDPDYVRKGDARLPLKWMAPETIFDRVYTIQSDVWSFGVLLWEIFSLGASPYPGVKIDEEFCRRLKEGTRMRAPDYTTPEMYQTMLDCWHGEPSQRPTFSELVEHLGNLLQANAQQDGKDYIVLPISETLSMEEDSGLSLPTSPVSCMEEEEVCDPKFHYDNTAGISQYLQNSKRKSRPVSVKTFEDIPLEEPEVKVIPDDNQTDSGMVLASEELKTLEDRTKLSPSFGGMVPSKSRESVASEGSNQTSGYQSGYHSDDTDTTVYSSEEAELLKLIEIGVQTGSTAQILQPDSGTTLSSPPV
Chain of Proto-oncogene tyrosine-protein kinase receptor Ret (G3V9H8 whole entry): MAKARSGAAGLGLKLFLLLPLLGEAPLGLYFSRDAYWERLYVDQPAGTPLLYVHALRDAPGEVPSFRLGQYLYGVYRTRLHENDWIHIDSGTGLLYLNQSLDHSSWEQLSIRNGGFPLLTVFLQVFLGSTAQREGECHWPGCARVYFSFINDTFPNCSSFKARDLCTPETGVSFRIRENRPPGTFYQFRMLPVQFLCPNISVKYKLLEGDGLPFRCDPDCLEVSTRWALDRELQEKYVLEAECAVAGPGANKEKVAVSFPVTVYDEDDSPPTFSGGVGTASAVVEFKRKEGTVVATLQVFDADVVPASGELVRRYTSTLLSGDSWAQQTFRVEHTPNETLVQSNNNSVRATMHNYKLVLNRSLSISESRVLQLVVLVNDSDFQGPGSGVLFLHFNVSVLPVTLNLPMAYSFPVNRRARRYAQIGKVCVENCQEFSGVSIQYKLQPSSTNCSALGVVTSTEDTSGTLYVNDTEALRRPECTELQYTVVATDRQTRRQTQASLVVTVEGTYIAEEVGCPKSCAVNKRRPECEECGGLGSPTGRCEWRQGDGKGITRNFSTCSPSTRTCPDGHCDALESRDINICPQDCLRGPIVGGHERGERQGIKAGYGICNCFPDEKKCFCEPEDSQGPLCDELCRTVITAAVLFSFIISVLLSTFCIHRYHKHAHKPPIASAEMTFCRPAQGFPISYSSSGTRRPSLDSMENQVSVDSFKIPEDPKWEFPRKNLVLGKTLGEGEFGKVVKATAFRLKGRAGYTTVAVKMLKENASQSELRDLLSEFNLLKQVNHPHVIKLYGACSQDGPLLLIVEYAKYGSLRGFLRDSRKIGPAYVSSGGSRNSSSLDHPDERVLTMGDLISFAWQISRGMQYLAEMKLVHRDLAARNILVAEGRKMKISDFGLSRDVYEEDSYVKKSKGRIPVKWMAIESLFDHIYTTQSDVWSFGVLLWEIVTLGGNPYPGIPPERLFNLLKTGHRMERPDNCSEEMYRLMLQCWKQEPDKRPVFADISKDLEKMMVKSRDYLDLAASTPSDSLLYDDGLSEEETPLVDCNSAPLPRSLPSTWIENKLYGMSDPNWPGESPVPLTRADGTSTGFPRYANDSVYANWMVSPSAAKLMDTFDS

## COc1cc(-c2ccc(N)c(F)c2)c[nH]c1=O
Salmonella typhimurium
  Activity: Toxic

## CC(C)(c1cc(N)no1)C(F)(F)F
Salmonella typhimurium
  Activity: Non-Toxic

## CCN1CCN(Cc2ccc(N)cc2C(F)(F)F)CC1
Salmonella typhimurium
  Activity: Toxic

## CCOc1cc(-c2ccc(N)cc2)c[nH]c1=O
Salmonella typhimurium
  Activity: Toxic

## CCN1CCN(Cc2ccc(NC(=O)Nc3ccc(-c4ccnc(NC)c4)cc3)cc2C(F)(F)F)CC1
[1]
  pIC50: < 6.00

## CCOc1cc(-c2ccc(N)c(F)c2)c[nH]c1=O
Salmonella typhimurium
  Activity: Toxic

## CCOc1cc(=O)[nH]cc1-c1ccc(CC(=O)Nc2cc(C(C)(C)C(F)(F)F)on2)c(F)c1 [GSK-3179106]
Salmonella typhimurium
  Activity: Non-Toxic
[2]
  pKd: 7.70
[3]
  pKd: 7.40
[4]
  pKd: 7.05
[5]
  solubility kinetic: 21 µM (≈ 9.82 µg/mL)
[6]
  solubility at 4 h: 0.4 µg/mL (≈ 0.856 µM)
[7]
  AUC: 102 ng·h/mL
[8]
  Cmax: 288000 ng/mL
[9]
  Cmax: 15700 ng/mL
[10]
  Cmax: 12800 ng/mL
[11]
  Cmax: 5520 ng/mL
[12]
  Cmax: 3360 ng/mL
[13]
  Cmax: 40 ng/mL
[14]
  Tmax: 7 h
[15]
  Tmax: 0 h
[16]
  Tmax: 1 h
[17]
  Tmax: 2 h
[18]
  Tmax: 7 h
[19]
  Tmax: 4 h
Rattus norvegicus
  Activity: Active

Reference: ChEMBL document CHEMBL4196113, “Discovery of a First-in-Class Gut-Restricted RET Kinase Inhibitor as a Clinical Candidate for the Treatment of IBS” (ACS Med Chem Lett, 2018)
